Assay results taken from BindingDB's records for doi:10.1021/jm9008532 (Universite Catholique De Louvain, 2009).
pIC50: −log10 of the molar value.

Biological target: T1, Fatty-acid amide hydrolase 1 (Homo sapiens, UniProt O00519)
T1 sequence (O00519 whole entry): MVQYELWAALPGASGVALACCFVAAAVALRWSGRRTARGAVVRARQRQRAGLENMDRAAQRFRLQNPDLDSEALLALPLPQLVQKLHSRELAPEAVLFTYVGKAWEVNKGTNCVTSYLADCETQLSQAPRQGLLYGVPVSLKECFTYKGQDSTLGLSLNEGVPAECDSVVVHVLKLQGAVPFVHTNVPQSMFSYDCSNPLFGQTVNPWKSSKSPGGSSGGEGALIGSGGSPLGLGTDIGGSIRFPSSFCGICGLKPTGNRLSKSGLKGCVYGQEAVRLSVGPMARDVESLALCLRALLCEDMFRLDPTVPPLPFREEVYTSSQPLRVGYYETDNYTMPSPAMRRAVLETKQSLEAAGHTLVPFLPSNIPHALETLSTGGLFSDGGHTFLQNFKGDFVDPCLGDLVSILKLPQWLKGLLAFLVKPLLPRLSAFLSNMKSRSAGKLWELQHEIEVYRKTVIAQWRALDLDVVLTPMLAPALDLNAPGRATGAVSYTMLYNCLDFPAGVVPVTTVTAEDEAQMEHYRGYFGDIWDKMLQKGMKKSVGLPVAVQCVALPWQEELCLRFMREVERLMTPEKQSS
Experiment: Inhibition of human recombinant FAAH using [3H]anandamide by competitive hydrolysis assay
In short: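 Compounds were added in DMSO, with DMSO alone as control, plus [3H]-AEA at 2 μM final, 37 °C for 10 min. The reaction was stopped on ice with cold chloroform/methanol (1:1), and the aqueous phase was counted by LSC with the buffer-only blank subtracted. IC50 is the mean of three independent experiments.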

CC(=O)O[C@@H]1[C@@H]([C@@H](C)OC(=O)CCc2ccccc2)C(=O)N1C(=O)CCc1ccccc1 [1-(3-Phenylpropanoyl)-(3R,4R)-3-[1(R)-(3-phenylpropanoyloxy)-ethyl]-4-(acetoxy)-azetidin-2-one]
pIC50: 5.66
